According to ChEMBL document CHEMBL1275524, “Activities of antifungal agents against yeasts and filamentous fungi: assessment according to the methodology of the European Committee on Antimicrobial Susceptibility Testing” (2008):
≈ marks a conversion by molar mass, not a printed value.

Legend:
Sporothrix schenckii [1] = assay: Antifungal activity against Sporothrix schenckii by EUCAST method; assay type: functional
Method in brief: (§1)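 Broth microdilution following the EUCAST reference procedure for spore-forming moulds, in flat-bottom plates with RPMI 1640 plus 2% glucose. Inoculum was 2 × 10^5 to 5 × 10^5 CFU/ml. MICs were read visually at 24 and 48 h as 100% growth reduction versus a drug-free control for polyenes and azoles. MEC was used for caspofungin. Tests were run in duplicate and repeated twice.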

Lomentospora prolificans = assay: Antifungal activity against Scedosporium prolificans; assay type: functional; method in brief: as §1
Cunninghamella [2] = assay: Antifungal activity against Cunninghamella species by EUCAST method; assay type: functional
Trichosporon inkin = assay: Antifungal activity against Trichosporon inkin by EUCAST method; assay type: functional
Method in brief: (§2)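 Nonfermentative yeasts were tested by the EUCAST microdilution recommendations with one change: plates were sealed and agitated at 350 rpm and 30°C for 48 h.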

[3] = Antifungal activity against Rhinocladiella aquaspersa by EUCAST method; assay type: functional
Method in brief: (§3)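 Dematiaceous fungi were tested by the EUCAST spore-forming mold reference procedure: flat-bottom microdilution plates, RPMI 1640 plus 2% glucose, inoculum 2 × 105 to 5 × 10^5 CFU/ml. Endpoints were read visually at 24 and 48 h. Polyenes and azoles: 100% growth reduction vs drug-free control. CPF: minimum effective concentration. Run in duplicate and repeated twice.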

Nakaseomyces glabratus [4] = assay: Antifungal activity against Candida glabrata; assay type: functional
Method in brief: (§4)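 Broth microdilution in flat-bottom plates in RPMI 1640 with 2% glucose; inoculum 0.5 × 105 to 2.5 × 10^5 CFU/ml. MICs were read spectrophotometrically at 24 h. AMB endpoint: ≥90% growth reduction vs drug-free control well. Azole and CPF endpoint: 50% reduction in optical density. MFC was taken as the lowest concentration giving 99% killing.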

Candida albicans = assay: Antifungal activity against Candida albicans by EUCAST method; assay type: functional; method in brief: as §4
Clavispora lusitaniae [5] = assay: Antifungal activity against Candida lusitaniae by EUCAST method; assay type: functional; method in brief: as §4
Pichia kudriavzevii [6] = assay: Antifungal activity against Candida krusei; assay type: functional
Method in brief: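 EUCAST broth microdilution for yeasts in flat-bottom plates, RPMI 1640 with 2% glucose, inoculum 0.5 × 105 to 2.5 × 10^5 CFU/ml. […] MFC is the lowest concentration giving 99% killing.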

Fusarium solani [7] = assay: Antifungal activity against Fusarium solani; assay type: functional
[8] = tested on: Meyerozyma guilliermondii; assay: Antifungal activity against Candida guilliermondii; assay type: functional; method in brief: as §4
Cunninghamella [9] = assay: Antifungal activity against Cunninghamella species; assay type: functional
Candida parapsilosis = assay: Antifungal activity against Candida parapsilosis by EUCAST method; assay type: functional; details: Lodderomyces parapsilosis; method in brief: as §4
Cryptococcus gattii [10] = assay: Antifungal activity against Cryptococcus neoformans var. gattii; assay type: functional, Cryptococcus bacillisporus
Method in brief: (§5)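 EUCAST yeast microdilution, modified for nonfermentative yeasts: plates were sealed and agitated at 350 rpm and 30°C for 48 h.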

Aspergillus fumigatus = assay: Antifungal activity against Aspergillus fumigatus by EUCAST method; assay type: functional
Talaromyces marneffei [11] = assay: Antifungal activity against Penicillium marneffei; assay type: functional
Curvularia lunata = assay: Antifungal activity against Curvularia lunata by EUCAST method; assay type: functional; method in brief: as §3
Cryptococcus gattii [12] = assay: Antifungal activity against Cryptococcus neoformans var. gattii by EUCAST method; assay type: functional, Cryptococcus bacillisporus; method in brief: as §5
Rhizomucor [13] = assay: Antifungal activity against Rhizomucor species; assay type: functional
Talaromyces marneffei [14] = assay: Antifungal activity against Penicillium marneffei by EUCAST method; assay type: functional
[15] = Antifungal activity against Rhizopus microsporus var. oligosporus; assay type: functional; method in brief: as §1
Trichosporon asahii [16] = assay: Antifungal activity against Trichosporon asahii by EUCAST method; assay type: functional; method in brief: as §2
Penicillium sp. = assay: Antifungal activity against Penicillium species; assay type: functional
Mucor [17] = assay: Antifungal activity against Mucor species by EUCAST method; assay type: functional
Mucor [18] = assay: Antifungal activity against Mucor species; assay type: functional
Fusarium solani [19] = assay: Antifungal activity against Fusarium solani by EUCAST method; assay type: functional
Clavispora lusitaniae [20] = assay: Antifungal activity against Candida lusitaniae; assay type: functional; method in brief: as §4
Rhizomucor [21] = assay: Antifungal activity against Rhizomucor species by EUCAST method; assay type: functional; method in brief: as §1
Sporothrix schenckii [22] = assay: Antifungal activity against Sporothrix schenckii; assay type: functional; method in brief: as §1
Pichia kudriavzevii [23] = assay: Antifungal activity against Candida krusei by EUCAST method; assay type: functional; method in brief: as §4
Geotrichum candidum = assay: Antifungal activity against Geotrichum candidum by EUCAST method; assay type: functional
Nakaseomyces glabratus [24] = assay: Antifungal activity against Candida glabrata by EUCAST method; assay type: functional; method in brief: as §4
Trichosporon asahii [25] = assay: Antifungal activity against Trichosporon asahii; assay type: functional; method in brief: as §2
Rhizopus = assay: Antifungal activity against Rhizopus species by EUCAST method; assay type: functional; method in brief: as §1
Lichtheimia corymbifera = assay: Antifungal activity against Absidia corymbifera; assay type: functional

## CC[C@@H]([C@H](C)O)n1ncn(-c2ccc(N3CCN(c4ccc(OC[C@@H]5CO[C@@](Cn6cncn6)(c6ccc(F)cc6F)C5)cc4)CC3)cc2)c1=O [POSACONAZOLE]
Sporothrix schenckii [1]
  MIC: 0.25 µg/mL (≈ 0.357 µM)
Lomentospora prolificans
  MFC: > 8 µg/mL
Cunninghamella [2]
  MIC: 2 µg/mL (≈ 2.85 µM)
Trichosporon inkin
  MIC: 0.28 µg/mL (≈ 0.4 µM)
[3]
  MIC: 0.06 µg/mL (≈ 0.0856 µM)
Nakaseomyces glabratus [4]
  MFC: > 4 µg/mL
Candida albicans
  MIC: 0.14 µg/mL (≈ 0.2 µM)
Clavispora lusitaniae [5]
  MIC: 0.06 µg/mL (≈ 0.0856 µM)
Pichia kudriavzevii [6]
  MFC: 0.5 µg/mL (≈ 0.713 µM)
Fusarium solani [7]
  MFC: > 8 µg/mL
[8]
  MFC: 0.25 µg/mL (≈ 0.357 µM)
Cunninghamella [9]
  MFC: 2 µg/mL (≈ 2.85 µM)
Candida parapsilosis
  MIC: 0.05 µg/mL (≈ 0.0713 µM)
Cryptococcus gattii [10]
  MFC: 0.125 µg/mL (≈ 0.178 µM)
Aspergillus fumigatus
  MIC: 0.37 µg/mL (≈ 0.528 µM)
Talaromyces marneffei [11]
  MFC: 0.25 µg/mL (≈ 0.357 µM)
Curvularia lunata
  MIC: 0.25 µg/mL (≈ 0.357 µM)
Cryptococcus gattii [12]
  MIC: 0.06 µg/mL (≈ 0.0856 µM)
Rhizomucor [13]
  MFC: > 2 µg/mL
Talaromyces marneffei [14]
  MIC: 0.06 µg/mL (≈ 0.0856 µM)
[15]
  MFC: > 8 µg/mL
Trichosporon asahii [16]
  MIC: 6 µg/mL (≈ 8.56 µM)
Penicillium sp.
  MFC: 0.5 µg/mL (≈ 0.713 µM)
Mucor [17]
  MIC: 0.72 µg/mL (≈ 1.03 µM)
Mucor [18]
  MFC: 2 µg/mL (≈ 2.85 µM)
Fusarium solani [19]
  MIC: 1 µg/mL (≈ 1.43 µM)
Clavispora lusitaniae [20]
  MFC: 0.06 µg/mL (≈ 0.0856 µM)
Rhizomucor [21]
  MIC: 2.23 µg/mL (≈ 3.18 µM)
Sporothrix schenckii [22]
  MFC: 0.5 µg/mL (≈ 0.713 µM)
Pichia kudriavzevii [23]
  MIC: 0.68 µg/mL (≈ 0.97 µM)
Geotrichum candidum
  MIC: 0.37 µg/mL (≈ 0.528 µM)
Nakaseomyces glabratus [24]
  MIC: 1.58 µg/mL (≈ 2.25 µM)
Trichosporon asahii [25]
  MFC: > 8 µg/mL
Rhizopus
  MIC: 0.78 µg/mL (≈ 1.11 µM)
Lichtheimia corymbifera
  MFC: 2 µg/mL (≈ 2.85 µM)
